KLK7 zymogen act: proKLK7 zymogen activators, primary screen, biochemical, fluorescence intensity; Kallikrein-7 (Homo sapiens), P49862; purified proKLK7, EDANS-DABCYL substrate fluorescence; 100% is mature enzyme control, 0% vehicle; activation, % at 7 µM; 370,000 compounds, 0.9% hits;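 active = activation above the mean of all tested compounds plus 3 SD, computed per campaign excluding outliers beyond control limits, cut at about 13% in these data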
SKN-1 block: suppressors of acrylamide-induced Pgst-4::GFP reporter in worms, primary screen, SKN-1 inhibitor project, whole organism, uHTS, GFP/RFP fluorescence ratio, strain VP596 | C. elegans VP596 Pgst-4::GFP/RFP ratio, 24 h | inhibition, % at 21.8 µM | 360,000 compounds, 0.49% hits | AID 624304, 2012;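 active = interference check ratio from 0.5 to 1.5 plus GFP to RFP signal ratio inhibition reaching or exceeding a fixed threshold, cut at about 30% in these data, passing the limit was not always enough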
DDE Tn7 FP inh: inhibitors of Tn7 peptide binding to fibrin DD(E), primary screen, biochemical, fluorescence polarization, human fibrin, Tn7 probe; Fibrinogen beta chain (Homo sapiens), P02675; FP displacement of FITC-Tn7 peptide from fibrin DD(E); 0% = median of compound wells per plate; inhibition, % at 8.3 µM; 370,000 compounds, 0.13% hits;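 active = inhibition above the mean of compounds falling within the control limits plus 3 SD of them, cut at about 14% in these data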
Target sequence (P02675 whole entry, looked up): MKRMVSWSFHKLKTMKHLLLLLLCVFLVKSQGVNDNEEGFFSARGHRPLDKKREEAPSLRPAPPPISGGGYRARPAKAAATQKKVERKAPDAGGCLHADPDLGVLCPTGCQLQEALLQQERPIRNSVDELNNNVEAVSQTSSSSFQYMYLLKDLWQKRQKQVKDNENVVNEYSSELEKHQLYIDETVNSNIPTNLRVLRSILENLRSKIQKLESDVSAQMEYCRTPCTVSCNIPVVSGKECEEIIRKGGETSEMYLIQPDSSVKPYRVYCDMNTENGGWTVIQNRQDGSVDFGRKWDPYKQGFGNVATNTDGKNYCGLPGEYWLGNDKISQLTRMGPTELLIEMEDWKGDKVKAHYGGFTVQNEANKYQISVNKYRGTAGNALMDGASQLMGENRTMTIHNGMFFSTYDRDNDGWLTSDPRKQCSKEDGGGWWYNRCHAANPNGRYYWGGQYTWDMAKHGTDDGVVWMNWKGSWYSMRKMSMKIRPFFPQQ
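Assay system: human fibrin DD(E) protein / Input: 2 µM fibrin DD(E) / Benchmarks: high control of 10 µM Aha-Tn7 peptide / Measured by: fluorescence polarization of the labelled Tn7 tracer / Medium: Tris buffer with calcium and detergent, pH 7.8 / Timing: 10 min compound pre-incubation, 3 h probe incubation at room temperature / Repeats: one replicate per compound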
MT1-MMP act inh: blockers of MT1-MMP proenzyme processing, primary screen, HT1080 RFP-PRO-GFP cells, GFP/RFP fluorescence; Matrix metalloproteinase-14 (Homo sapiens), P50281; GFP/RFP ratio fluorescence, overnight; percent of plate control window, DMSO zero; GFP/RFP ratio change, % at 20 µM; 360,000 compounds, 0.061% hits;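 active = GFP/RFP ratio change of at least 30% with cell ATP level not reduced by more than half and red fluorescence within 50% of control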
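Material – HT1080 RFP-PRO-GFP cells · Control set – DMSO wells and RFP-L50D-GFP cells · Incubation – overnight cell settling, then overnight compound exposure, 37 °C, 5% CO2 · Compound dosing – single-point 20 µM compound, 1% DMSO · Read-out – GFP/RFP fluorescence ratio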
DDE Tn6 FP inh: inhibitors of Tn6 peptide binding to fibrin DD(E), primary screen, biochemical, fluorescence polarization, human fibrin, Tn6 probe | Fibrin DD(E) TRITC-Tn6 fluorescence polarization displacement | inhibition, % at 8.3 µM | 370,000 compounds, 0.21% hits;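 active = inhibition above a per-campaign cutoff: mean of compounds within control limits plus 3 SD, cut at about 15% in these data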
Neddyl block: inhibitors of cullin neddylation, primary screen, biochemical, TR-FRET, uHTS, NAE and Ubc12; 360,000 compounds, 0.58% hits; calls only at 25 µM; in the data active = inhibition above about 36%
DDE Tn6 FP ctr: DD(E)-Tn6 binding inhibition, counter-screen; shares compounds with DDE Tn6 FP inh; Fibrin DD(E), TRITC-Tn6 fluorescence polarization displacement; 0% = median of compound wells, not DMSO; inhibition, % at 8.3 µM; 680 compounds, 2% hits;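 active = inhibition above the mean of test compounds lying between the control limits plus 3 SD of those, cut at about 14% in these data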
Tn6 DDE conf: inhibitors of Tn6 peptide binding to fibrin DD(E), confirmation, biochemical, fluorescence polarization, human fibrin, Tn6 probe; shares compounds with DDE Tn6 FP inh; FP displacement of TRITC-Tn6 peptide from DD(E); 0% = per-plate median of test wells; inhibition, % at 8.3 µM; 680 compounds, 10% hits;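 active = inhibition above the mean of compounds lying within the control limits plus 3 SD, cut at about 16% in these data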
Hits are given with their value; i = inactive; nt = no result shown; + = active, no number. Hits are enriched below; roughly 2.2% of the tested compounds scored in any of these assays.

SMILES | KLK7 zymogen act | SKN-1 block | DDE Tn7 FP inh | MT1-MMP act inh | DDE Tn6 FP inh | Neddyl block | DDE Tn6 FP ctr | Tn6 DDE conf
O=C(NCCS(=O)(=O)N1CCN(c2ccccc2F)CC1)c1cccs1 | i | i | i | i | 17 | i | i | i
COc1cc2sc3ccc(-c4ccc(CN5CCOCC5)cc4)cc3c(=O)c2cc1OC | i | i | i | i | 18 | i | i | i
COc1cccc(-c2nc(N3CCN(c4ccccc4)CC3)c3ccccc3n2)c1O | i | i | i | i | i | i | nt | nt
COc1ccc(/C=C/C(=O)OCC(=O)c2ccc[nH]2)cc1 | i | i | i | i | i | i | nt | nt
Cc1cc(N2C(=O)C(=O)/C(=C(/O)c3ccccc3)C2c2cccs2)no1 (stereo not drawn) | i | i | i | i | 21 | i | i | i
c1ccc(-c2cc(-c3nc4ccccc4[nH]3)c3ccccc3n2)cc1 | i | i | i | i | i | nt | nt | nt
CNC(=O)c1cc(Oc2ccc(NC(=O)Nc3ccc(Cl)c(C(F)(F)F)c3)cc2)ccn1 | i | i | i | i | 34 | i | i | i
Cc1cc(C(=O)COc2cc(F)ccc2[N+](=O)[O-])c(C)n1C1CC1 | i | i | i | i | 16 | i | i | i
Cc1cc(C)c2c(N)c(C(=O)Nc3ccccc3Cl)sc2n1 | i | i | i | i | 18 | nt | i | i
Cc1cccc(N2C(N)=C(C#N)C(C#N)(C#N)C2c2ccccc2)c1 (stereo not drawn) | i | i | i | i | i | nt | nt | nt
Clc1ccc(-c2nc(Cc3ccccc3Cl)no2)cc1 | i | i | i | i | i | i | nt | nt
COC(=O)c1ccc2c(c1)SC1=C(CCCC1=O)N2 | i | i | i | i | 22 | i | i | 24
Cc1ccc(C2NC(=O)c3c(sc4c3CCN(C)C4)N2)s1 (stereo not drawn) | i | i | i | i | 18 | nt | i | i
CCOC(=O)N1CCN(C(=O)c2ccc3nc4ccc(Cl)cc4c(=O)n3c2)CC1 | i | i | i | i | i | nt | nt | nt
CC[n+]1ccc(/C=C/c2ccc(N(C)C)cc2)c2ccccc21 | i | i | i | i | 39.4 | i | nt | nt
Cc1ccc(C)c(N2CCN(C3CCCCC3NS(=O)(=O)c3ccccc3)CC2)c1 (stereo not drawn) | nt | i | nt | i | nt | i | nt | nt
CC1(C)CC(=Cc2cc(O)ccc2[N+](=O)[O-])C(=O)c2ccccc21 | nt | i | nt | i | nt | i | nt | nt
Cc1cc(C)c2c(N)c(C(=O)c3ccc(Cl)cc3Cl)sc2n1 | i | i | i | i | i | nt | nt | nt
COc1nc(Oc2ccc(C(=O)OCC(N)=O)cc2)nc(N(C)C)n1 | i | i | i | i | i | i | nt | nt
Cc1cc(N)ccc1-n1c(C)ccc1C | i | i | i | i | 154 | i | i | i
Cc1cc(C(C)(C)C)cc(S(=O)(=O)NCCc2ccncc2)c1C | i | i | i | i | 21 | i | i | i
O=C(NNC(=S)Nc1ccccc1)C1CCCCC1 | i | i | i | i | i | i | nt | nt
CCn1nnnc1SCC(=O)Nc1nc(C)c(C)s1 | i | i | i | i | 16.1 | i | i | i
CCOc1ccc(OCC)c(S(=O)(=O)n2cnc(C)c2)c1 | i | i | i | i | 16 | i | i | i
COc1cc(NCCCC(C)N)c2ncccc2c1 (stereo not drawn) | i | i | i | i | 52 | i | i | 20
SMILES | KLK7 zymogen act | SKN-1 block | DDE Tn7 FP inh | MT1-MMP act inh | DDE Tn6 FP inh | Neddyl block | DDE Tn6 FP ctr | Tn6 DDE conf
COC1C(C)=C(C)C(=O)N1Cc1ccc(F)cc1 (stereo not drawn) | i | i | i | i | i | i | nt | nt
Clc1ccc(CN2CCCCCC2)cc1 | i | i | i | i | i | i | nt | nt
COc1cccc(/C(C)=N/NC(=O)c2cc(-c3cccnc3)nc3ccccc23)c1 | i | i | i | i | i | i | nt | nt
CC(=O)Oc1cc2c3c(c1)/C(=C1/SC(=S)NC1=O)C(=O)N3C(C)(C)C=C2C | i | i | i | i | i | i | nt | nt
O=[N+]([O-])c1cc(C(F)(F)F)ccc1NC1CCN(Cc2ccccc2)C1 (stereo not drawn) | i | i | i | i | i | i | nt | nt
COC(=O)COC(=O)c1ccc(Oc2nc(OC)nc(N(C)C)n2)cc1 | i | i | i | i | 21 | i | i | i
COc1cccc2c1C(=O)c1c(O)c3c(c(O)c1C2=O)CC(O)(C(C)=O)CC3OC1CC(N(C)C)C(O)C(C)O1 (stereo not drawn) | i | i | i | i | + | i | i | 93
COCCCNC(=O)c1cccc2c(=O)c(C)c(-c3ccccc3)oc12 | i | i | i | i | i | i | nt | nt
COc1ccc(-c2cc(C(=O)Nc3ccccc3)on2)cc1 | i | i | i | i | 22 | i | i | i
Cc1c(C(=O)c2no[n+]([O-])c2C(=O)c2cnn(C)c2C)cnn1C | i | i | i | i | 16 | i | i | i
NS(=O)(=O)c1ccc(CNS(=O)(=O)c2ccc3ccccc3c2)cc1 | i | i | i | i | i | i | nt | nt
CN(C)C(=O)c1cccc(-c2cnc3c(NC=O)cc(-c4ccccc4Cl)cn23)c1 | i | i | i | i | i | i | nt | nt
Cc1nn(-c2ccccc2)c2sc(C(=O)NCc3ccc(F)cc3)cc12 | i | nt | i | nt | 32 | nt | i | i
O=c1c(C=NCCCO)c(-c2ccccc2)[nH]n1-c1nc2ccccc2s1 | i | i | i | i | i | i | nt | nt
O=Cc1cc(N=Nc2cccc(C(=O)O)c2)ccc1O | i | i | i | i | i | i | nt | nt
O=[n+]1c2c(n([O-])c3cc(F)c(N4CCCC4)cc31)CCCC2 | i | i | i | i | i | i | nt | nt
COc1ccc2cc(C(=O)Nc3ccc(S(N)(=O)=O)cc3)sc(=O)c2c1OC | i | i | i | i | 18 | i | i | i

Bioassay records as filed in PubChem.
